Residues, ends and D or L forms follow the SMILES beside them.
Tests used:
[1] = target: T1, Integrin alpha-IIb/beta-3 (Homo sapiens, UniProt P05106+P08514); assay: Ability to inhibit the aggregation of fixed human platelets; format: functional
Outline: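 Human gel-filtered platelets activated with α-thrombin 1 U/mL (final) for 2 min at room temperature, then thrombin inhibitor 20 μM, fixed in 0.5% paraformaldehyde for 30 min, washed and resuspended at 2×10^8 cells/mL in Tyrode's-HSA. Compound preincubated 1 min with the suspension. Rate relative to no-antagonist control; IC50 calculated.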
Target sequence in this assay (P05106 27-788 limits assumed): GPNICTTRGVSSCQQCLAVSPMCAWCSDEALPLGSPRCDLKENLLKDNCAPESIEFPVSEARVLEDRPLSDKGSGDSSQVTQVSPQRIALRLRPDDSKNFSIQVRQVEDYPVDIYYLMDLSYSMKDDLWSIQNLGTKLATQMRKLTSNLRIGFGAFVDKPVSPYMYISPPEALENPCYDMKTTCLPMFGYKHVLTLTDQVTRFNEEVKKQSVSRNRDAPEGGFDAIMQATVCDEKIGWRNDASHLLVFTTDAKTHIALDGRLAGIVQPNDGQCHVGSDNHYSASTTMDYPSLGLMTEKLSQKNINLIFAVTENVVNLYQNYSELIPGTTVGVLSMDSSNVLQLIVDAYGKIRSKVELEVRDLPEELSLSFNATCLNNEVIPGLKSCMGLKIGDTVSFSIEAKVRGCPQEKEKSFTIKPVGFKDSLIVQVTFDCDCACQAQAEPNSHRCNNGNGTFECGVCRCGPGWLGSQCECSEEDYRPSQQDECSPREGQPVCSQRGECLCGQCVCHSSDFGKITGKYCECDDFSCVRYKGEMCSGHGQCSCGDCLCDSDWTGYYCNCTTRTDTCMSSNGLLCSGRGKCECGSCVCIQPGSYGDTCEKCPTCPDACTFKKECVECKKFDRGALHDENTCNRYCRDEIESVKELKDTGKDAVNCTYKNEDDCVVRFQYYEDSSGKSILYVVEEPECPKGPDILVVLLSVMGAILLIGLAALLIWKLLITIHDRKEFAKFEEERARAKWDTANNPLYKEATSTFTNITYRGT
Target sequence in this assay (P08514 32-887 limits assumed): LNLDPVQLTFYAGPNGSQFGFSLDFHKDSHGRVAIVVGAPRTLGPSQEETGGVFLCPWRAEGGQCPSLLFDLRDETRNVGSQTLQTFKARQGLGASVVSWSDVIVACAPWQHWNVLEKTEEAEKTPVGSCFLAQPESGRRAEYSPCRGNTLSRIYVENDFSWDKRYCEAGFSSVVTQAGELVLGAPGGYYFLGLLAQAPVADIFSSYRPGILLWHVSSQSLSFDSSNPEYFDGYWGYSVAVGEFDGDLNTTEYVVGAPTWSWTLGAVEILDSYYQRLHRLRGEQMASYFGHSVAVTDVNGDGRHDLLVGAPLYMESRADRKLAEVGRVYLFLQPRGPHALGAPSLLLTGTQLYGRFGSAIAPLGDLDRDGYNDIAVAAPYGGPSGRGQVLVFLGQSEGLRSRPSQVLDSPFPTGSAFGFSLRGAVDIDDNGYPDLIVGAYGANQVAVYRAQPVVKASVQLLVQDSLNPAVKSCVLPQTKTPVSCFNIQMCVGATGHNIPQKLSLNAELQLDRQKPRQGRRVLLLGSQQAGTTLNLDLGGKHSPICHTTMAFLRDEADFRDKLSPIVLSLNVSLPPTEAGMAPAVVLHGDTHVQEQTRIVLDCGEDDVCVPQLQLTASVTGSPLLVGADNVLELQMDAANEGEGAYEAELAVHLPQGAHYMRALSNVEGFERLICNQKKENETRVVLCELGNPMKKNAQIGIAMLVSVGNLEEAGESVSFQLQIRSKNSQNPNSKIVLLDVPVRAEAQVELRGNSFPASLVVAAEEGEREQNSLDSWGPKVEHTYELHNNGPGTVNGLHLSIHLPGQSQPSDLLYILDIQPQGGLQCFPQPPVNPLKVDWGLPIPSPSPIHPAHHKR
Target sequence in this assay (P08514 891-1039 limits assumed): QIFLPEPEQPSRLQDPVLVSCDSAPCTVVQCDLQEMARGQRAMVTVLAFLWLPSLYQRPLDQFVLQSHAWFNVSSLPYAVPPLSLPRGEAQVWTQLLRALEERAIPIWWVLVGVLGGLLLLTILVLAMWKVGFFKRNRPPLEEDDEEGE

[2] = target: T1, Integrin alpha-IIb/beta-3; assay: Inhibition of radiolabeled fibrinogen binding to activated human platelets; format: functional
Outline: (§1)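 Washed human platelets at 1×10^8/mL in Tyrode's buffer, run in duplicate. Inhibitor and labelled fibrinogen added before agonist, either TRAP (SFLLRN-NH2) 100 μM or ADP 10 μM. Incubated 30 min at room temperature, spun through a 20% sucrose cushion, pellet γ-counted. IC50 determined.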
Target sequence in this assay (P05106 27-788 limits assumed): as the sequence (P05106 27-788 limits assumed) above
Target sequence in this assay (P08514 32-887 limits assumed): as the sequence (P08514 32-887 limits assumed) above
Target sequence in this assay (P08514 891-1039 limits assumed): as the sequence (P08514 891-1039 limits assumed) above

[3] = target: T1, Integrin alpha-IIb/beta-3; assay: Inhibition of radiolabeled fibrinogen binding to activated human platelets.; format: functional; outline: as §1
Target sequence in this assay (P05106 27-788 limits assumed): as the sequence (P05106 27-788 limits assumed) above
Target sequence in this assay (P08514 32-887 limits assumed): as the sequence (P08514 32-887 limits assumed) above
Target sequence in this assay (P08514 891-1039 limits assumed): as the sequence (P08514 891-1039 limits assumed) above

[4] = target: Integrin alpha-V/beta-3 (Homo sapiens); assay: Inhibition of HUVEC adhesion to fibronectin-coated plates
[5] = target: Integrin alpha-V/beta-3 (Homo sapiens); assay: Inhibition of HUVEC adhesion to fibrinogen-coated plates
[6] = target: T1, Integrin alpha-IIb/beta-3; assay: Percent inhibition of ex vivo platelet aggregation after 3 hours of administration; format: functional, organism-based; details: concentration not given here
Outline: (§2)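 Mongrel dogs of either sex dosed by intragastric gavage, compound dissolved in deionized water. Citrated venous blood drawn 10 min predose and at 1, 3, 6, 12 and 24 h. PRP adjusted to 300 000 platelets/μL, stirred at 37 °C, primed with epinephrine 1 μM, then ADP 10 μM added. Light-transmission slope read in duplicate, expressed as % decrease versus predose PRP. Mean of at least two dogs per dose.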

[7] = target: T1, Integrin alpha-IIb/beta-3; assay: Percent inhibition of ex vivo platelet aggregation after 1 hour of administration; format: functional, organism-based; details: concentration not given here; outline: as §2
[8] = target: T1, Integrin alpha-IIb/beta-3; assay: Inhibition of ex vivo platelet aggregation after 3 hr treatment; format: functional; details: concentration not given here; outline: as §2
[9] = target: T1, Integrin alpha-IIb/beta-3; assay: Inhibition of ex vivo platelet aggregation after 1 hr treatment; format: functional; details: concentration not given here; outline: as §2
[10] = target: T1, Integrin alpha-IIb/beta-3; assay: Inhibition of ex vivo platelet aggregation after 6 hr treatment; format: functional; details: concentration not given here; outline: as §2
[11] = target: Integrin alpha-V/beta-3 (Homo sapiens); assay: Inhibition of HUVEC adhesion to vitronectin-coated plates
[12] = target: T1, Integrin alpha-IIb/beta-3; assay: Percent inhibition of ex vivo platelet aggregation after 6 hours of administration; format: functional, organism-based; details: concentration not given here; outline: as §2
[13] = Compound was evaluated for the rate of degradation by Carboxypeptidase A.; format: ADME
Outline: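 Bovine pancreatic carboxypeptidase A diluted in 5% LiCl, activity checked with hippuryl-L-phenylalanine. Substrate made up at 1.0 mM in 0.05 M Tris with 1.0 M NaCl, pH 7.5, then combined with enzyme (2.0 units total). Incubated 60 min at room temperature, with hydrolysis followed by HPLC every 9 min. Rate of hydrolysis normalized to 1 unit of enzyme.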

CCN(CC(=O)N[C@@H](CC(=O)O)C(=O)N[C@@H](CCCC1CCCCC1)C(=O)O)C(=O)CCCC1CCNCC1
IC50 [1]: 0.053 µM

CCN(CC(=O)N[C@@H](CC(=O)O)C(=O)N[C@@H](CC(C)(C)C)C(=O)O)C(=O)CCCC1CCNCC1
IC50 [1]: 0.082 µM | IC50 [2]: 0.072 µM

CCN(CC(=O)N[C@@H](CC(=O)O)C(=O)N[C@@H](Cc1ccc2ccccc2c1)C(=O)O)C(=O)CCCC1CCNCC1
IC50 [3]: 0.022 µM

CCN(CC(=O)N[C@@H](CC(=O)O)C(=O)N[C@@H](CC1CCC2CCCCC2C1)C(=O)O)C(=O)CCCC1CCNCC1 (stereo partly specified)
IC50 [1]: 0.096 µM

CCN(CC(=O)N[C@@H](CC(=O)O)C(=O)N[C@@H](CC1CCCCC1)C(N)=O)C(=O)CCCC1CCNCC1
IC50 [4]: > 2400 µM | IC50 [1]: 0.097 µM | IC50 [5]: > 2350 µM | IC50 [3]: 0.028 µM

CCN(CC(=O)N[C@@H](CC(=O)O)C(=O)N[C@H](C(=O)O)C(C)C)C(=O)CCCCC1CCNCC1
IC50 [1]: 0.21 µM

CCOC(=O)[C@H](CC1CCCCC1)NC(=O)[C@H](CC(=O)O)NC(=O)CN(CC)C(=O)CCCC1CCNCC1
IC50 [1]: 0.064 µM | IC50 [2]: 0.016 µM

CCN(CC(=O)N[C@@H](CC(=O)O)C(=O)N[C@H](C(=O)O)C(C)C)C(=O)CCCCCNC(=N)N
IC50 [1]: 0.47 µM

CCN(CC(=O)N[C@@H](CC(=O)O)C(=O)N[C@H](CC1CCCCC1)C(=O)O)C(=O)CCCC1CCNCC1
IC50 [1]: 1.37 µM

CC(C)[C@H](NC(=O)[C@H](CC(=O)O)NC(=O)CNC(=O)CCCC1CCNCC1)C(=O)O
IC50 [1]: 1.06 µM | inhibition [6]: 0% | inhibition [7]: 47%

CCN(CC(=O)N[C@@H](CC(=O)O)C(=O)N[C@@H](CC1CCCC2CCCCC21)C(=O)O)C(=O)CCCC1CCNCC1 (stereo partly specified)
IC50 [1]: 0.019 µM | IC50 [2]: 0.011 µM

CCN(CC(=O)N[C@@H](CC(=O)O)C(=O)N[C@@H](CC1CCCCCC1)C(=O)O)C(=O)CCCC1CCNCC1
IC50 [1]: 0.032 µM

CCN(CC(=O)N[C@@H](CC(=O)O)C(=O)N[C@@H](CO)CC1CCCCC1)C(=O)CCCC1CCNCC1
IC50 [1]: 0.129 µM

CCN(CC(=O)N[C@@H](CC(=O)O)C(=O)N[C@H](C(=O)O)C(C)C)C(=O)CCC1CCNCC1
IC50 [1]: 0.77 µM

CCN(CC(=O)N[C@@H](CC(=O)O)C(=O)N[C@@H](CC1CCCC1)C(=O)O)C(=O)CCCC1CCNCC1
IC50 [1]: 0.047 µM

CCN(CC(=O)N[C@@H](CC(=O)O)C(=O)N[C@@H](Cc1ccccc1)C(=O)O)C(=O)CCCC1CCNCC1
IC50 [1]: 0.064 µM

CCN(CC(=O)N[C@@H](CC(=O)O)C(=O)N[C@@H](CC1CCCCCCC1)C(=O)O)C(=O)CCCC1CCNCC1
IC50 [1]: 0.078 µM

CC(C)[C@H](NC(=O)[C@H](CC(=O)O)NC(=O)CNC(=O)[C@@H](N)CCCNC(=N)N)C(=O)O (H-RGDV-OH)
IC50 [1]: 10 µM

CCN(CC(=O)N[C@@H](CC(=O)O)C(=O)N[C@H](C(=O)O)C1CCCCC1)C(=O)CCCC1CCNCC1
IC50 [1]: 0.032 µM

CCN(CC(=O)N[C@@H](CC(=O)O)C(=O)N[C@H](C(=O)O)C(C)C)C(=O)CCCCN=C(N)N
inhibition [8]: 0% | inhibition [9]: 23% | inhibition [10]: 0%

CCN(CC(=O)N[C@@H](CC(=O)O)C(=O)N[C@@H](CCC1CCCCC1)C(=O)O)C(=O)CCCC1CCNCC1
IC50 ([4]; huvec): > 2400 µM | IC50 [1]: 0.031 µM | IC50 ([5]; huvec): 1930 µM | IC50 ([11]; huvec): > 2500 µM | IC50 [3]: 0.011 µM

CCN(CC(=O)N[C@@H](CC(=O)O)C(=O)N[C@H](C(=O)O)C(C)C)C(=O)CCCC1CCNCC1
IC50 [1]: 0.027 µM | inhibition [12]: 20% | inhibition [6]: 66% | IC50 [2]: 0.008 µM | inhibition [7]: 80%

CCCC[C@H](NC(=O)[C@H](CC(=O)O)NC(=O)CN(CC)C(=O)CCCC1CCNCC1)C(=O)O
IC50 [1]: 0.13 µM | Activity [13]: 7.4 nmol/min/unit | IC50 [2]: 0.011 µM

CCN(CC(=O)N[C@@H](CC(=O)O)C(=O)N[C@@H](C(=O)O)C(C)C)C(=O)CCCC1CCNCC1
IC50 [1]: 0.72 µM | IC50 [2]: 0.26 µM

CCN(CC(=O)N[C@@H](CC(=O)O)C(=O)NCCC1CCCCC1)C(=O)CCCC1CCNCC1
IC50 [1]: 0.072 µM | IC50 [3]: 0.01 µM

CCN(CC(=O)N[C@@H](CC(=O)O)C(=O)N[C@@H](CC1CCCCC1)C(=O)O)C(=O)CCCC1CCNCC1
IC50 [4]: > 1750 µM | IC50 [1]: 0.026 µM | IC50 [5]: 1010 µM | IC50 [11]: > 1650 µM | IC50 [3]: 0.017 µM | Activity [13]: 0.6 nmol/min/unit

CCN(CC(=O)N[C@@H](CC(=O)O)C(=O)N[C@@H](Cc1cccc2ccccc12)C(=O)O)C(=O)CCCC1CCNCC1
IC50 [1]: 0.11 µM | IC50 [3]: 0.022 µM | Activity [13]: 3.1 nmol/min/unit
